ChEMBL document CHEMBL4229382, “Phenylthiazoles with tert-Butyl side chain: Metabolically stable with anti-biofilm activity” (Eur J Med Chem, 2018)
Values after ≈ are worked out from the molar mass of the structure shown. Active and inactive are the calls of the source. The calls are words filed in the database; no cut-off is given here.

How the values were obtained:
Listeria monocytogenes [1] = test: Selectivity ratio of MBC to MIC for Listeria monocytogenes ATCC 19111; type: functional
Staphylococcus aureus [2] = test: Antibacterial activity against vancomycin-resistant Staphylococcus aureus VRS10 after 18 hrs by broth microdilution assay; type: functional; settings: VRS10, 18 h
Procedure, shortened: (§1)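 Broth microdilution: inoculum from 0.5 McFarland suspension diluted to about 5 × 10^5 CFU/mL. Media were cation-adjusted Mueller-Hinton broth for staphylococci, brain heart infusion for E. faecium, and tryptone soya broth for E. faecalis, S. pneumoniae and L. monocytogenes.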

Staphylococcus aureus [3] = test: Inhibition of biofilm formation in methicillin-resistant Staphylococcus aureus NRS384 USA300 at 2 times MIC after 24 hrs by crystal violet staining-based spectrophotometric analysis relative to control; design: scale not given: the % may be the effect or the level left
[4] = test system: Staphylococcus epidermidis; test: Antibacterial activity against methicillin-resistant Staphylococcus epidermidis NRS101 after 18 hrs by broth microdilution assay; type: functional; settings: NRS101, 18 h; procedure, shortened: as §1
Enterococcus faecium [5] = test: Bactericidal activity against vancomycin-resistant Enterococcus faecium ATCC 700221 incubated fo 18 hrs followed by re-plating on tryptic soy agar plates at 37 degC for 18 hrs by broth microdilution assay; settings: ATCC 700221, 18 h
Caco-2 = test: Cytotoxicity against human Caco2 cells at 32 ug/ml after 2 hrs by MTS assay; type: cell-based; settings: caco-2, 2 h
Procedure, shortened: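 Caco-2 cells grown in DMEM with 20% FBS, non-essential amino acids and penicillin-streptomycin, 37 °C, 5% CO2; exposed in triplicate to compounds (16, 32, 64 µg/mL) for 2 h; MTS added, 4 h further incubation, OD490 read; viability as percent of DMSO-treated controls; two independent experiments.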

Staphylococcus aureus [6] = test: Antibacterial activity against methicillin-sensitive Staphylococcus aureus ATCC 6538 after 18 hrs by broth microdilution assay; type: functional; settings: ATCC 6538, 18 h; procedure, shortened: as §1
Staphylococcus aureus [7] = test: Bactericidal activity against methicillin-resistant Staphylococcus aureus NRS386 incubated fo 18 hrs followed by re-plating on tryptic soy agar plates at 37 degC for 18 hrs by broth microdilution assay; type: functional; settings: NRS386, 18 h
Staphylococcus aureus [8] = test: Bactericidal activity against methicillin-resistant Staphylococcus aureus NRS123 USA400 incubated fo 18 hrs followed by re-plating on tryptic soy agar plates at 37 degC for 18 hrs by broth microdilution assay; type: functional; settings: NRS123 USA400, 18 h
Staphylococcus aureus [9] = test: Antibacterial activity against vancomycin-resistant Staphylococcus aureus VRS12 after 18 hrs by broth microdilution assay; type: functional; settings: VRS12, 18 h; procedure, shortened: as §1
Staphylococcus aureus [10] = test: Antibacterial activity against methicillin-resistant Staphylococcus aureus NRS123 USA400 assessed as reduction in bacterial burden measured over 24 hrs by time kill assay; type: functional
Procedure, shortened: (§2)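 Samples taken at 0, 2, 4, 6, 8, 12 and 24 h were serially diluted in PBS, plated on TSA and incubated ≥18 h for viable CFU/mL. DMSO was the negative control; two independent experiments.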

Enterococcus faecium [11] = test: Antibacterial activity against vancomycin-resistant Enterococcus faecium ATCC 700221 after 18 hrs by broth microdilution assay; type: functional; settings: ATCC 700221, 18 h; procedure, shortened: as §1
Streptococcus pneumoniae [12] = test: Bactericidal activity against cephalosporin-resistant Streptococcus pneumoniae ATCC 51916 incubated fo 18 hrs followed by re-plating on tryptic soy agar plates at 37 degC for 18 hrs by broth microdilution assay; type: functional; settings: ATCC 51916, 18 h
Staphylococcus aureus [13] = test: Inhibition of biofilm formation in methicillin-resistant Staphylococcus aureus NRS384 USA300 after 24 hrs by crystal violet staining-based spectrophotometric analysis
Streptococcus pneumoniae [14] = test: Antibacterial activity against cephalosporin-resistant Streptococcus pneumoniae ATCC 51916 after 18 hrs by broth microdilution assay; type: functional; settings: ATCC 51916, 18 h; procedure, shortened: as §1
Streptococcus pneumoniae [15] = test: Antibacterial activity against methicillin-resistant Streptococcus pneumoniae ATCC 700677 after 18 hrs by broth microdilution assay; type: functional; settings: ATCC 700677, 18 h; procedure, shortened: as §1
Listeria monocytogenes [16] = test: Antibacterial activity against Listeria monocytogenes ATCC 19111 after 18 hrs by broth microdilution assay; type: functional; settings: ATCC 19111, 18 h
Enterococcus faecalis [17] = test: Antibacterial activity against vancomycin-resistant Enterococcus faecalis ATCC 51299 after 18 hrs by broth microdilution assay; type: functional; settings: ATCC 51299, 18 h; procedure, shortened: as §1
[18] = Safety index, ratio of cytotoxicity against human Caco2 cells at 32 ug/ml after 2 hrs by MTS assay to antibacterial activity against methicillin-resistant Staphylococcus aureus; type: toxicity, cell-based; settings: Caco-2 cells
Staphylococcus aureus [19] = test: Antibacterial activity against methicillin-resistant Staphylococcus aureus 2658 RCMB after 18 hrs by broth microdilution assay; type: functional; procedure, shortened: as §1
Staphylococcus aureus [20] = test: Inhibition of biofilm formation in methicillin-resistant Staphylococcus aureus NRS384 USA300 at 1 time MIC after 24 hrs by crystal violet staining-based spectrophotometric analysis relative to control; design: scale not given: the % may be the effect or the level left
Staphylococcus aureus [21] = test: Antibacterial activity against methicillin-resistant Staphylococcus aureus NRS123 USA400 after 18 hrs by broth microdilution assay; type: functional; settings: NRS123 USA400, 18 h; procedure, shortened: as §1
Staphylococcus aureus [22] = test: Antibacterial activity against methicillin-sensitive Staphylococcus aureus NRS107 after 18 hrs by broth microdilution assay; type: functional; settings: NRS107, 18 h; procedure, shortened: as §1
Staphylococcus aureus [23] = test: Bactericidal activity against methicillin-sensitive Staphylococcus aureus NRS107 incubated fo 18 hrs followed by re-plating on tryptic soy agar plates at 37 degC for 18 hrs by broth microdilution assay; type: functional; settings: NRS107, 18 h
Staphylococcus aureus [24] = test: Antibacterial activity against methicillin-resistant Staphylococcus aureus NRS384 USA300 after 18 hrs by broth microdilution assay; type: functional; settings: NRS384 USA300, 18 h; procedure, shortened: as §1
Staphylococcus aureus [25] = test: Bactericidal activity against vancomycin-resistant Staphylococcus aureus VRS10 incubated fo 18 hrs followed by re-plating on tryptic soy agar plates at 37 degC for 18 hrs by broth microdilution assay; type: functional; settings: VRS10, 18 h
Staphylococcus aureus [26] = test: Bactericidal activity against methicillin-sensitive Staphylococcus aureus ATCC 6538 incubated fo 18 hrs followed by re-plating on tryptic soy agar plates at 37 degC for 18 hrs by broth microdilution assay; type: functional; settings: ATCC 6538, 18 h
Listeria monocytogenes [27] = test: Bactericidal activity against Listeria monocytogenes ATCC 19111 incubated fo 18 hrs followed by re-plating on tryptic soy agar plates at 37 degC for 18 hrs by broth microdilution assay; type: functional; settings: ATCC 19111, 18 h
Staphylococcus aureus [28] = test: Antibacterial activity against methicillin-resistant Staphylococcus aureus NRS119 after 18 hrs by broth microdilution assay; type: functional; settings: NRS119, 18 h; procedure, shortened: as §1
Staphylococcus aureus [29] = test: Bactericidal activity against vancomycin-resistant Staphylococcus aureus VRS12 incubated fo 18 hrs followed by re-plating on tryptic soy agar plates at 37 degC for 18 hrs by broth microdilution assay; type: functional; settings: VRS12, 18 h
Streptococcus pneumoniae [30] = test: Bactericidal activity against methicillin-resistant Streptococcus pneumoniae ATCC 700677 incubated fo 18 hrs followed by re-plating on tryptic soy agar plates at 37 degC for 18 hrs by broth microdilution assay; type: functional; settings: ATCC 700677, 18 h
Staphylococcus aureus [31] = test: Bactericidal activity against methicillin-resistant Staphylococcus aureus NRS384 USA300 incubated fo 18 hrs followed by re-plating on tryptic soy agar plates at 37 degC for 18 hrs by broth microdilution assay; type: functional; settings: NRS384 USA300, 18 h
Staphylococcus aureus [32] = test: Bactericidal activity against methicillin-resistant Staphylococcus aureus NRS385 incubated fo 18 hrs followed by re-plating on tryptic soy agar plates at 37 degC for 18 hrs by broth microdilution assay; type: functional; settings: NRS385, 18 h
Staphylococcus aureus [33] = test: Antibacterial activity against methicillin-resistant Staphylococcus aureus NRS386 after 18 hrs by broth microdilution assay; type: functional; settings: NRS386, 18 h; procedure, shortened: as §1
[34] = test system: Staphylococcus epidermidis; test: Bactericidal activity against methicillin-resistant Staphylococcus epidermidis NRS101 incubated fo 18 hrs followed by re-plating on tryptic soy agar plates at 37 degC for 18 hrs by broth microdilution assay; type: functional; settings: NRS101, 18 h
Staphylococcus aureus [35] = test: Bactericidal activity against methicillin-resistant Staphylococcus aureus NRS119 incubated fo 18 hrs followed by re-plating on tryptic soy agar plates at 37 degC for 18 hrs by broth microdilution assay; type: functional; settings: NRS119, 18 h
Staphylococcus aureus [36] = test: Antibacterial activity against methicillin-resistant Staphylococcus aureus NRS385 after 18 hrs by broth microdilution assay; type: functional; settings: NRS385, 18 h; procedure, shortened: as §1
[37] = Terminal phase volume of distribution at steady state in Sprague-Dawley rat at 5 uM, iv administered as bolus dose by LC-MS/MS analysis; type: ADME, organism-based; settings: in vivo, read-out: Vbeta
Procedure, shortened: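 Male naïve Sprague–Dawley rats (n = 3) given tail-vein IV bolus of a 5 µM solution; blood taken into EDTA-K2 over 12 h; plasma protein-precipitated with acetonitrile and measured by LC/MS/MS; parameters from two-compartmental analysis.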

Staphylococcus aureus [38] = test: Antibacterial activity against methicillin-resistant Staphylococcus aureus NRS123 USA400 assessed as reduction in bacterial growth after 2 to 4 hrs by time kill assay; type: functional, organism-based; procedure, shortened: as §2
Staphylococcus aureus [39] = test: Antibacterial activity against methicillin-resistant Staphylococcus aureus NRS123 USA400 assessed as change in MIC after 14 serial passages by broth microdilution assay
Enterococcus faecalis [40] = test: Bactericidal activity against vancomycin-resistant Enterococcus faecalis ATCC 51299 incubated fo 18 hrs followed by re-plating on tryptic soy agar plates at 37 degC for 18 hrs by broth microdilution assay; type: functional; settings: ATCC 51299, 18 h

For `Cc1nc(-c2ccc(C(C)(C)C)cc2)sc1-c1ccnc(NC(=N)c2cccnc2)n1`, the Ratio (Listeria monocytogenes [1]) was >3, the MIC (Staphylococcus aureus [2]) was 4 µg/mL (≈ 9.33 µM) and the Activity (Staphylococcus aureus [3]) was 65.2%. For the same molecule, the MIC [4] was 64 µg/mL (≈ 149 µM), the MBC (Enterococcus faecium [5]) was 16 µg/mL (≈ 37.3 µM) and the Activity (Caco-2) was “Non-Toxic”. The MIC (Staphylococcus aureus [6]) was 4 µg/mL (≈ 9.33 µM), the MBC (Staphylococcus aureus [7]) was 4 µg/mL (≈ 9.33 µM) and the MBC (Staphylococcus aureus [8]) was 4 µg/mL (≈ 9.33 µM). It also gave an MIC (Staphylococcus aureus [9]) of 4 µg/mL (≈ 9.33 µM), an Activity (Staphylococcus aureus [10]) of 2.3 log10CFU/ml and an MIC (Enterococcus faecium [11]) of 8 µg/mL (≈ 18.7 µM). For the same molecule, the MBC (Streptococcus pneumoniae [12]) was 8 µg/mL (≈ 18.7 µM), the inhibition (Staphylococcus aureus [13]) was “Dose-dependent effect” and the MIC (Streptococcus pneumoniae [14]) was 4 µg/mL (≈ 9.33 µM). It also gave an MIC (Streptococcus pneumoniae [15]) of 4 µg/mL (≈ 9.33 µM), an MIC (Listeria monocytogenes [16]) of 4 µg/mL (≈ 9.33 µM) and an MIC (Enterococcus faecalis [17]) of 8 µg/mL (≈ 18.7 µM). The selectivity ratio at 2 h, 32 ug/ml [18] was 8 to 30, the MIC (Staphylococcus aureus [19]) was 0.78 µg/mL (≈ 1.82 µM) and the Activity (Staphylococcus aureus [20]) was 45.8%. For the same molecule, the MIC (Staphylococcus aureus [21]) was 4 µg/mL (≈ 9.33 µM), the MIC (Staphylococcus aureus [22]) was 4 µg/mL (≈ 9.33 µM) and the MBC (Staphylococcus aureus [23]) was 4 µg/mL (≈ 9.33 µM). It also gave an MIC (Staphylococcus aureus [24]) of 4 µg/mL (≈ 9.33 µM), an MBC (Staphylococcus aureus [25]) of 4 µg/mL (≈ 9.33 µM) and an MBC (Staphylococcus aureus [26]) of 4 µg/mL (≈ 9.33 µM). The MBC (Listeria monocytogenes [27]) was 64 µg/mL (≈ 149 µM), the MIC (Staphylococcus aureus [28]) was 4 µg/mL (≈ 9.33 µM) and the MBC (Staphylococcus aureus [29]) was 4 µg/mL (≈ 9.33 µM). The MBC (Streptococcus pneumoniae [30]) was 8 µg/mL (≈ 18.7 µM), the MBC (Staphylococcus aureus [31]) was 4 µg/mL (≈ 9.33 µM) and the MBC (Staphylococcus aureus [32]) was 4 µg/mL (≈ 9.33 µM). For the same molecule, the MIC (Staphylococcus aureus [33]) was 4 µg/mL (≈ 9.33 µM), the MBC [34] was > 64 µg/mL and the MBC (Staphylococcus aureus [35]) was 4 µg/mL (≈ 9.33 µM). It also gave an MIC (Staphylococcus aureus [36]) of 4 µg/mL (≈ 9.33 µM).
With `Cc1nc(-c2ccc(C(C)(C)C)cc2)sc1-c1ccnc(NCCN)n1` the Activity (Staphylococcus aureus [3]) was 64%, the MBC (Enterococcus faecium [5]) was 8 µg/mL (≈ 21.8 µM) and the Activity (Caco-2) was “Non-Toxic”. The MIC (Staphylococcus aureus [6]) was 4 µg/mL (≈ 10.9 µM), the Vd at 5 µM [37] was 16.4 L and the MBC (Streptococcus pneumoniae [12]) was 16 µg/mL (≈ 43.5 µM). The inhibition (Staphylococcus aureus [13]) was “Dose-dependent effect”, the MIC (Streptococcus pneumoniae [15]) was 2 µg/mL (≈ 5.44 µM) and the Activity (Staphylococcus aureus [38]) was “Active”. For the same molecule, the MIC (Enterococcus faecalis [17]) was 16 µg/mL (≈ 43.5 µM), the selectivity ratio at 2 h, 32 ug/ml [18] was 8 to 30 and the MIC (Staphylococcus aureus [19]) was 1.17 µg/mL (≈ 3.18 µM). The Activity (Staphylococcus aureus [20]) was 28%, the Ratio (Staphylococcus aureus [39]) was 1 and the MIC (Staphylococcus aureus [22]) was 4 µg/mL (≈ 10.9 µM). The MBC (Streptococcus pneumoniae [30]) was 16 µg/mL (≈ 43.5 µM) and the MBC (Enterococcus faecalis [40]) was 16 µg/mL (≈ 43.5 µM).
